The source made the active and inactive calls. No cut-off for these calls is given here.
What was measured:
[1] = biological target: Voltage-dependent L-type calcium channel subunit alpha-1D (Rattus norvegicus, UniProt P27732); test: Antagonist activity at rat voltage-dependent L-type calcium channel Cav1.3alpha-1D expressed in HEK293 cells by FLIPR assay; assay type: cell-based
Procedure, shortened: (§1)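 HEK293 lines stably expressing rat CaV1.3α1D or rabbit CaV1.2α1C, with rat CaVβ3 and rat CaVα2δ-1 cDNAs used in construction. Calcium influx was read by Fluo-8 fluorescence on a FLIPR Tetra. […] The selectivity ratio is CaV1.3 IC50 over CaV1.2 IC50.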

[2] = Selectivity ratio of IC50 for rabbit voltage-dependent L-type calcium channel Cav1.2alpha-1C to IC50 for rat voltage-dependent L-type calcium channel Cav1.3alpha-1D
[3] = biological target: T1, Voltage-dependent L-type calcium channel subunit alpha-1C (Oryctolagus cuniculus, UniProt P15381); test: Antagonist activity at rabbit voltage-dependent L-type calcium channel Cav1.2alpha-1C expressed in HEK293 cells by FLIPR assay; assay type: cell-based; procedure, shortened: as §1
[4] = Selectivity ratio of inhibition for rat voltage-dependent L-type calcium channel Cav1.3alpha-1D to inhibition for rabbit voltage-dependent L-type calcium channel Cav1.2alpha-1C at 0.3 uM
[5] = biological target: T1, Voltage-dependent L-type calcium channel subunit alpha-1C; test: Antagonist activity at rabbit voltage-dependent L-type calcium channel Cav1.2alpha-1C expressed in HEK293 cells assessed as inhibition of peak barium current at 1 to 10 uM by whole-cell patch-clamp electrophysiology technique; assay type: cell-based
Procedure, shortened: (§2)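 Stably transfected HEK293 cells were held on poly-D-lysine coverslips for 24–48 h at 37 °C, then whole-cell voltage-clamped. External solution (mM): 140 NaCl, 1 MgCl2, 10 BaCl2, 10 HEPES, 10 dextrose, 10 sucrose, 20 CsCl, pH 7.4. Ba2+ currents were evoked by a 100 ms step from −80 to 0 mV. Compound was perfused at 1 or 10 µM from a DMSO stock. Percent inhibition of peak current or of end current (last 50 ms) was taken, n = 5, as the median.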

[6] = biological target: T1, Voltage-dependent L-type calcium channel subunit alpha-1C; test: Antagonist activity at rabbit voltage-dependent L-type calcium channel Cav1.2alpha-1C expressed in HEK293 cells assessed as inhibition of end barium current at 1 to 10 uM by whole-cell patch-clamp electrophysiology technique; assay type: cell-based; procedure, shortened: as §2
[7] = biological target: Voltage-dependent L-type calcium channel subunit alpha-1D (Rattus norvegicus) (UniProt P27732); test: Antagonist activity at rat voltage-dependent L-type calcium channel Cav1.3alpha-1D expressed in HEK293 cells assessed as inhibition of end barium current at 1 to 10 uM by whole-cell patch-clamp electrophysiology technique; assay type: cell-based; procedure, shortened: as §2
[8] = biological target: Voltage-dependent L-type calcium channel subunit alpha-1D (Rattus norvegicus) (UniProt P27732); test: Antagonist activity at rat voltage-dependent L-type calcium channel Cav1.3alpha-1D expressed in HEK293 cells assessed as inhibition of peak barium current at 1 to 10 uM by whole-cell patch-clamp electrophysiology technique; assay type: cell-based; procedure, shortened: as §2
[9] = Selectivity ratio of IC50 for rat voltage-dependent L-type calcium channel Cav1.3alpha-1D to IC50 for rabbit voltage-dependent L-type calcium channel Cav1.2alpha-1C
Procedure, shortened: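 HEK293 lines stably expressing rat CaV1.3α1D or rabbit CaV1.2α1C, with rat CaVβ3 and rat CaVα2δ-1 cDNAs used in construction. Calcium influx was read by Fluo-8 fluorescence on a FLIPR Tetra. The selectivity ratio is CaV1.3 IC50 over CaV1.2 IC50.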

Voltage-dependent L-type calcium channel subunit alpha-1D, sequence (P27732 whole entry): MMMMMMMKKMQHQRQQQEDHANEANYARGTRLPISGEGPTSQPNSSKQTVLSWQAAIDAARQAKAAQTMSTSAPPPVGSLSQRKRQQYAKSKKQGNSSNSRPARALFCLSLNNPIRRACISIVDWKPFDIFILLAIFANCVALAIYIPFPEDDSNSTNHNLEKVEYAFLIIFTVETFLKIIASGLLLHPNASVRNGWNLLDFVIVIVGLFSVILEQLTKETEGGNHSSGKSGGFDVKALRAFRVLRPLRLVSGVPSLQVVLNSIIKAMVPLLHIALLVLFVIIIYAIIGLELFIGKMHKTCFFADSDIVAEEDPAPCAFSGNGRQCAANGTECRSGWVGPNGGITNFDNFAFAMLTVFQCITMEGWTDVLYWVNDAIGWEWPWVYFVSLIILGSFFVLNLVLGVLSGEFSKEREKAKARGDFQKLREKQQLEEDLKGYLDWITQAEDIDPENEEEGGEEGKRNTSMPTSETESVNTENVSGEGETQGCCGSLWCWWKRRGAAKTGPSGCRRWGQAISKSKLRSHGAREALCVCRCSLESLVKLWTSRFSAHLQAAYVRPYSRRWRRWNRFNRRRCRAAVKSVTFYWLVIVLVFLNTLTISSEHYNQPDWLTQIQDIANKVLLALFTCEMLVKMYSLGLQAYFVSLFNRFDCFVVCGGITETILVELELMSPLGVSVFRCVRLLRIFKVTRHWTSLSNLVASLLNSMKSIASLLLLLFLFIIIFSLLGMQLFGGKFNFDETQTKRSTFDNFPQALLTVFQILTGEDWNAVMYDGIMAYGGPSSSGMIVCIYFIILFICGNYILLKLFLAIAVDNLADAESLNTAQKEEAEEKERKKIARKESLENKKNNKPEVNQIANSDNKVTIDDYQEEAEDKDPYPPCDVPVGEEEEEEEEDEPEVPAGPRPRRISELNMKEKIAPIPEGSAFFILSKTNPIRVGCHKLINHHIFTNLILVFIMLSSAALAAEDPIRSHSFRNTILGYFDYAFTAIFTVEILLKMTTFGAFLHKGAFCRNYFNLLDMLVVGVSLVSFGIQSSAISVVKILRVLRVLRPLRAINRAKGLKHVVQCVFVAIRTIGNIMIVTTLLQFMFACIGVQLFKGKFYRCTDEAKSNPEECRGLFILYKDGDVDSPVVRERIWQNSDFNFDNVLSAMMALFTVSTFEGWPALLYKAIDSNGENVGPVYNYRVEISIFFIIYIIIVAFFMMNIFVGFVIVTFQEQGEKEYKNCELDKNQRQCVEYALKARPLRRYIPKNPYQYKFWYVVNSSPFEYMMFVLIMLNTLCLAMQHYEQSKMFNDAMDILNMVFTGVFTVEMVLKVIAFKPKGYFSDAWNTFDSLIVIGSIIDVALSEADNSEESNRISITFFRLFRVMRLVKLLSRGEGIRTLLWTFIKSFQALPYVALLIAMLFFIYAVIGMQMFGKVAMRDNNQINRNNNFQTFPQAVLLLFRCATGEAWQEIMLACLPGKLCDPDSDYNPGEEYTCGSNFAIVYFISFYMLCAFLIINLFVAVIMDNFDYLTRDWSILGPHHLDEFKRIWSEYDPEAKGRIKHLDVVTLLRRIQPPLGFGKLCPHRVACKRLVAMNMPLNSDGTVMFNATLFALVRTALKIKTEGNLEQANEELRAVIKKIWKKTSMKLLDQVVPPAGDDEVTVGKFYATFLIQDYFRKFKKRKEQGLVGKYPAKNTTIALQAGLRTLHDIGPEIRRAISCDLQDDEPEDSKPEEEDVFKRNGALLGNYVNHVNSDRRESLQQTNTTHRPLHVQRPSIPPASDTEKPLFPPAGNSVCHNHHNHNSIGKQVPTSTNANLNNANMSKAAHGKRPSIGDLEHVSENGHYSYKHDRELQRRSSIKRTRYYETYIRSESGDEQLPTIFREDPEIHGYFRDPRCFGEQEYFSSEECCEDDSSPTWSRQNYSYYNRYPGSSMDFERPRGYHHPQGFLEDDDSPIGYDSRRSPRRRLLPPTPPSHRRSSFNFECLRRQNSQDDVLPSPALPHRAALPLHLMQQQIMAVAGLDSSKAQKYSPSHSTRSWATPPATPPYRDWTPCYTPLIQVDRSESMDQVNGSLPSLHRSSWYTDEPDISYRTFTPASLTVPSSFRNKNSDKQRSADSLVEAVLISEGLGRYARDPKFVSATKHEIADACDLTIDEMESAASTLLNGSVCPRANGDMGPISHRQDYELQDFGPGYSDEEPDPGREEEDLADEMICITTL
T1 sequence (P15381 whole entry): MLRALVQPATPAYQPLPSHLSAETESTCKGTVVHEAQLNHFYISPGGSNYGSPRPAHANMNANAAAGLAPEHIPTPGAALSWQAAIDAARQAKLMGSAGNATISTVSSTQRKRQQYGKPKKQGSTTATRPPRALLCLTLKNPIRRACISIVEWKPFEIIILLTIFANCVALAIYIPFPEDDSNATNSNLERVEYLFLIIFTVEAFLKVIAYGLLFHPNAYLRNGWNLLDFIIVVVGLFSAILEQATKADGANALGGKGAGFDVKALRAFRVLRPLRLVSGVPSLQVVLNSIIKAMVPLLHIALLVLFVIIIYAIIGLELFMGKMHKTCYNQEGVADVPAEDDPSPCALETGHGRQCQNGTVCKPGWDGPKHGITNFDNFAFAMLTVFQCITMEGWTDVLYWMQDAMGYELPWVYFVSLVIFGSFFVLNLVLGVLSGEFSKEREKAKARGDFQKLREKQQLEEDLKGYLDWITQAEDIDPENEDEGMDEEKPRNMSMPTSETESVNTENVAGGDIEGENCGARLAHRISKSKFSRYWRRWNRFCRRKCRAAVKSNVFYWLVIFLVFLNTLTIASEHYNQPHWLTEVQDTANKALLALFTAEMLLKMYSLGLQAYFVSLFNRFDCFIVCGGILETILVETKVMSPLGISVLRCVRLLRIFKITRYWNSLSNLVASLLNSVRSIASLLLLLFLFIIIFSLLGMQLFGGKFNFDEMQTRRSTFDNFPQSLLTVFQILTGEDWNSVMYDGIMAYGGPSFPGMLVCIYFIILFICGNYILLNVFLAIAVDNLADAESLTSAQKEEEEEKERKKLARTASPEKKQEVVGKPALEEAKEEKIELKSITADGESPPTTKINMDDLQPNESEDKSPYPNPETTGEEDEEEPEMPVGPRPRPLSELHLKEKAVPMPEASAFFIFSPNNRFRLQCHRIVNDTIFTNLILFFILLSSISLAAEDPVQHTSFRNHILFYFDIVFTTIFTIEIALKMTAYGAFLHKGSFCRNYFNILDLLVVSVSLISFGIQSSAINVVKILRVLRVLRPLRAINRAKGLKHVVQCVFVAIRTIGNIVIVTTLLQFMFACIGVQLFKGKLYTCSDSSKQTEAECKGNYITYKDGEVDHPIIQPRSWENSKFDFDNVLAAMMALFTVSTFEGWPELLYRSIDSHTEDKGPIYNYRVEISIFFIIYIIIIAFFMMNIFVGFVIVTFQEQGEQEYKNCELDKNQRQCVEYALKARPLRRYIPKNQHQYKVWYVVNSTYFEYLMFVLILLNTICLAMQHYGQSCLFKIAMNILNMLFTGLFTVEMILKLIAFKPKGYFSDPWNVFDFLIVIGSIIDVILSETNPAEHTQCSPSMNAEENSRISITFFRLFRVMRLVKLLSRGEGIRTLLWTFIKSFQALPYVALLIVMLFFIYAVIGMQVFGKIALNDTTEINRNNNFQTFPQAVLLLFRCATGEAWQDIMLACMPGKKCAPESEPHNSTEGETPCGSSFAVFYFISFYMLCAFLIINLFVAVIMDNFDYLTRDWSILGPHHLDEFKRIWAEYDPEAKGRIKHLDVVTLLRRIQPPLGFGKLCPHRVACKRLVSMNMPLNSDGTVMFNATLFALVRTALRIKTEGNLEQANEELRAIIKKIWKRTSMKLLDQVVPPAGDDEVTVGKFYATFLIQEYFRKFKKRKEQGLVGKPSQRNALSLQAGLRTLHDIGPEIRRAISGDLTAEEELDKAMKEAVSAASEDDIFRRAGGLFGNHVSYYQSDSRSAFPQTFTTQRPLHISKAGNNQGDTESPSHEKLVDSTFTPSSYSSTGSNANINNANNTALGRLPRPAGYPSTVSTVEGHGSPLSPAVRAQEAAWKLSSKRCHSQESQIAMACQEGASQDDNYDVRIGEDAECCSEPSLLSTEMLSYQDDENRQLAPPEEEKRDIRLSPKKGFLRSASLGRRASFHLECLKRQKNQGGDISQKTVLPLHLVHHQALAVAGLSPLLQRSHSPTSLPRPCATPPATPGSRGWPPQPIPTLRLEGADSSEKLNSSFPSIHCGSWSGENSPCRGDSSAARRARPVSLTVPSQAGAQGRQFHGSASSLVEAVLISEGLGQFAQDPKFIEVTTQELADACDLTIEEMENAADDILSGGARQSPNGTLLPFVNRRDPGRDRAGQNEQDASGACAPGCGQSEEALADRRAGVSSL
Voltage-dependent L-type calcium channel subunit alpha-1D (Rattus norvegicus), sequence (P27732 whole entry): as the sequence (P27732 whole entry) above

Row | IC50 [1] [µM] | Structure (SMILES) | Ratio IC50 [2] | IC50 [3] [µM] | other results
1 | 1.96 | CC1=C(C(=O)OC(C)C)[C@H](c2cccc([N+](=O)[O-])c2)N(C(=O)OC(C)C)C(=O)N1 | 1.6 | 3.07 | 
2 | 0.88 | COC(=O)C1=C(C)NC(=S)N(C(=O)OC(C)C)C1c1cccc([N+](=O)[O-])c1 (configuration not stated) | 0.2 | 0.17 | 
3 | 0.221 | COC(=O)C1=C(C)NC(C)=C(C(=O)OC(C)C)C1c1cccc2nonc12 (configuration not stated) [ISRADIPINE] | 0.5 | 0.107 | Selectivity ratio [4]: 0.69
4 | 24.5 | CCOC(=O)N1C(=O)NC(C(C)C)=C(C(=O)OC)C1c1cccc([N+](=O)[O-])c1 (configuration not stated) | 0.6 | 14.8 | 
5 | 2.96 | COC(=O)N1C(=O)NC(C)=C(C(=O)OC(C)C)C1c1cccc([N+](=O)[O-])c1 (racemic) | 0.9 | 2.48 | 
6 | 46.6 | CC1=C(C(=O)OC(C)C)C(c2cccc([N+](=O)[O-])c2)NC(=O)N1 (configuration not stated) |  | 58.1 | 
7 | 18.9 | COC(=O)C1=C(C)NC(=O)NC1c1cccc([N+](=O)[O-])c1 (configuration not stated) | 0.6 | 11.7 | 
8 | 1.91 | COC(=O)N1C(=O)NC(C)=C(C(=O)OC(C)C)[C@H]1c1cccc([N+](=O)[O-])c1 | 1.2 | 2.36 | 
9 | 1.86 | CSC1=NC(c2cccc([N+](=O)[O-])c2)C(C(=O)OC(C)C)=C(C)N1 (configuration not stated) | 0.2 | 0.42 | 
10 | > 100 | COC(=O)C1=C(C(C)C)NC(=O)NC1c1cccc([N+](=O)[O-])c1 (configuration not stated) |  | > 100 | 
11 | 10.1 | COC(=O)C1=C(C(C)C)NC(=O)N(C(=O)OC(C)C)C1c1cccc([N+](=O)[O-])c1 (configuration not stated) | 1 | 10.4 | 
12 | 15.8 | CC1=C(C(=O)OC(C)C)C(c2cccc([N+](=O)[O-])c2)NC(=S)N1 (configuration not stated) | 0.7 | 10.7 | 
13 | 2.72 | CCOC(=O)C1=C(N)OC(C)=C(C(=O)OC)C1c1cccc([N+](=O)[O-])c1 (configuration not stated) | 0.2 | 0.58 | 
14 | 0.99 | CC1=C(C(=O)OC(C)C)C(c2cccc([N+](=O)[O-])c2)N(C(=O)C(C)C)C(=O)N1 (configuration not stated) | 0.5 | 0.5 | 
15 | 4.6 | COC(=O)C1=C(C)NC(=O)N(C(=O)OC(C)C)C1c1cccc([N+](=O)[O-])c1 (configuration not stated) | 0.6 | 2.48 | 
16 | 0.51 | CC1=C(C(=O)OC(C)C)[C@@H](c2cccc([N+](=O)[O-])c2)N(C(=O)OC(C)C)C(=O)N1 | 2.1 | 1.02 | inhibition (INH) [5]: Active; inhibition (INH) [6]: Active; inhibition [7]: Active; inhibition [8]: Active
17 | 3.25 | CNC1=NC(C)=C(C(=O)OC(C)C)C(c2cccc([N+](=O)[O-])c2)N1C(=O)OC (configuration not stated) | 0.8 | 2.45 | 
18 | 10.7 | COC(=O)N1C(SC)=NC(C)=C(C(=O)OC(C)C)C1c1cccc([N+](=O)[O-])c1 (configuration not stated) | 0.4 | 5.54 | 
19 | 13.9 | CCOC(=O)N1C(=O)N(C(=O)OCC)C(c2cccc([N+](=O)[O-])c2)C(C(=O)OC)=C1C(C)C (configuration not stated) |  | 13.9 | Ratio IC50 [9]: 1

Row | IC50 [1] [µM] | Structure (SMILES) | Ratio IC50 [2] | IC50 [3] [µM] | other results
20 | 5.58 | COC(=O)C1=C(C)N=C(SC)N(C(=O)OC(C)C)C1c1cccc([N+](=O)[O-])c1 (configuration not stated) | 3 | 16.1 | 
21 | 4.31 | CC(C)OC(=O)C1=C(C(C)C)NC(=O)N(C(=O)OC(C)C)C1c1cccc([N+](=O)[O-])c1 (configuration not stated) | 0.5 | 1.93 | 
22 | 12.8 | COC(=O)N1C(=S)NC(C)=C(C(=O)OC(C)C)[C@@H]1c1cccc([N+](=O)[O-])c1 | 0.8 | 9.87 | 
23 | 1.39 | CC1=C(C(=O)OC(C)C)C(c2cccc([N+](=O)[O-])c2)C(C(=O)OC(C)C)=C(N)O1 (configuration not stated) | 0.6 | 0.86 | 
24 | 0.56 | COC(=O)N1C(=S)NC(C)=C(C(=O)OC(C)C)[C@H]1c1cccc([N+](=O)[O-])c1 | 0.9 | 0.5 | 
25 | 0.55 | COC(=O)N1C(=S)NC(C)=C(C(=O)OC(C)C)C1c1cccc([N+](=O)[O-])c1 (racemic) | 0.6 | 0.35 | 
26 | 9.95 | CCOC(=O)C1=C(NC(=O)C(C)C)OC(C)=C(C(=O)OC)C1c1cccc([N+](=O)[O-])c1 (configuration not stated) | 0.4 | 4.23 | 
27 | 5.88 | COC(=O)N1C(=O)N(C(=O)OC)C(c2cccc([N+](=O)[O-])c2)C(C(=O)OC(C)C)=C1C (configuration not stated) | 1.1 | 6.13 | 
28 | 1.11 | COC(=O)SC1=NC(C)=C(C(=O)OC(C)C)C(c2cccc([N+](=O)[O-])c2)N1C(=O)OC (configuration not stated) | 0.9 | 1.02 | 
29 | > 100 | COC(=O)C1=C(C)NC(=S)NC1c1cccc([N+](=O)[O-])c1 (configuration not stated) |  | 55 | 
30 | 1.82 | COC(=O)C1=C(C)OC(N)=C(C(=O)OC(C)C)C1c1cccc([N+](=O)[O-])c1 (configuration not stated) | 0.2 | 0.41 | 
31 | 0.66 | CC1=C(C(=O)OC(C)C)C(c2cccc([N+](=O)[O-])c2)N(C(=O)OC(C)C)C(=O)N1 (racemic) | 1 | 0.64 | 
32 | 35.1 | COC(=O)N1C(=O)NC(C)=C(C(=O)OC(C)C)[C@@H]1c1cccc([N+](=O)[O-])c1 | 0.6 | 21.7 | 
33 | 10.6 | COC(=O)C1=C(C)N=C(SC)NC1c1cccc([N+](=O)[O-])c1 (configuration not stated) | 0.3 | 3.29 | 
34 | 4.22 | CNC1=NC(C)=C(C(=O)OC)C(c2cccc([N+](=O)[O-])c2)N1C(=O)OC(C)C (configuration not stated) | 0.4 | 1.81 | 
35 | > 100 | COC(=O)C1=C(C(C)C)NC(=O)N(C(=O)C(C)C)C1c1cccc([N+](=O)[O-])c1 (configuration not stated) |  | 56.6 | 
36 | 13.6 | COC(=O)C1=C(C)OC(NC(C)=O)=C(C(=O)OC(C)C)C1c1cccc([N+](=O)[O-])c1 (configuration not stated) | 0.5 | 6.11 | 
37 | 10 | CCOC(=O)C1=C(NC(C)=O)OC(C)=C(C(=O)OC)C1c1cccc([N+](=O)[O-])c1 (configuration not stated) | 0.5 | 4.75 | 

Source: ChEMBL document CHEMBL2396637, “Antagonism of L-type Ca2+ channels CaV1.3 and CaV1.2 by 1,4-dihydropyrimidines and 4H-pyrans as dihydropyridine mimics” (Bioorg Med Chem, 2013)
